# Test results from ChEMBL document CHEMBL4028889 (2017).
# Calls of active or inactive are those of the source. The calls are words filed in the database; no cut-off is given here.
# Legend:
# [1] = tested on: PC-12; assay: Neuroprotective activity against etoposide-induced apoptosis in rat PC12 cells assessed as cell viability at 0.3 uM pretreated for 4 hrs followed by etoposide challenge measured after 48 hrs by PrestoBlue assay relative to control; assay type: functional; conditions: read-out: Activity
# Method in brief: (§1)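 PC12 cells were plated at 50000/well on collagen-coated plates and left overnight. They were pretreated 4 h with compound, then given 15 μg/mL etoposide. Viability was read at 48 h by PrestoBlue (ex 560/em 590 nm). n = 3, mean ± SEM, as % viability.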
# [2] = tested on: PC-12; assay: Neuroprotective activity against etoposide-induced apoptosis in rat PC12 cells assessed as increase in cell viability at 0.1 uM pretreated for 4 hrs followed by etoposide challenge measured after 48 hrs by PrestoBlue assay relative to control; assay type: functional, cell-based; method in brief: as §1
# [3] = tested on: PC-12; assay: Neuroprotective activity against etoposide-induced apoptosis in rat PC12 cells assessed as increase in Bcl2/Bax ratio at 3 uM pretreated for 4 hrs followed by etoposide challenge measured after 48 hrs by Western blot method; assay type: functional, cell-based
# Method in brief: (§2)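 PC12 cells were pretreated 4 h with compound before etoposide and lysed after 24 or 48 h. 50 μg protein was run on 10% SDS gel and blotted. Probes were Bcl-2 (1:1000), Bax (1:500) and actin, with HRP chemiluminescence and densitometric Bcl-2/Bax ratio. n = 2, mean ± SEM.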
# [4] = tested on: PC-12; assay: Induction of autophagy in rat PC12 cells at 3 uM after 48 hrs by MDC staining-based flow cytometric method relative to control; assay type: functional
# Method in brief: (§3)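 PC12 cells were treated for 48 h and then stained with 0.5 mM monodansylcadaverine for 30 min at 37 °C. Trypsinized cells were pooled with floating cells and resuspended in PBS/1% FBS. 10000 cells were read by flow cytometry in the FITC channel after gating out debris. MDC staining is expressed relative to vehicle.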
# [5] = tested on: PC-12; assay: Induction of autophagy in rat PC12 cells after 48 hrs by MDC staining-based flow cytometric method; assay type: functional, cell-based; method in brief: as §3
# [6] = Neuroprotective activity against etoposide-induced apoptosis in human IMR90-c4 cells assessed as increase in cell viability at 3 uM pretreated for 4 hrs followed by etoposide challenge measured after 36 hrs by PrestoBlue assay relative to control; assay type: functional
# Method in brief: (§4)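 IMR90-c4 iPSC-derived neurons were plated at 16000 cells/well on poly-D-lysine/laminin and matured. They were pretreated 4 h with compound, then given 15 μg/mL etoposide. Viability was read at 36 h by PrestoBlue fluorescence (ex 560/em 590 nm).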
# [7] = tested on: PC-12; assay: Neuroprotective activity against etoposide-induced apoptosis in rat PC12 cells assessed as cell viability at 3 uM pretreated for 4 hrs followed by etoposide challenge measured after 48 hrs by PrestoBlue assay (reference value: 52.13 +/- 1.13%); assay type: functional; conditions: read-out: Activity; method in brief: as §1
# [8] = tested on: IMR90-c4; assay: Neuroprotective activity against etoposide-induced apoptosis in human IMR90-c4 cells assessed as increase in cell viability at 3 to 30 uM pretreated for 4 hrs followed by etoposide challenge measured after 36 hrs by PrestoBlue assay; assay type: functional, cell-based; method in brief: as §4
# [9] = Neuroprotective activity against etoposide-induced apoptosis in human IMR90-c4 cells assessed as cell viability at 3 uM pretreated for 4 hrs followed by etoposide challenge measured after 36 hrs by PrestoBlue assay relative to control; assay type: functional; conditions: read-out: Activity; method in brief: as §4
# [10] = tested on: PC-12; assay: Neuroprotective activity in rat PC12 cells assessed as decrease in H2O2-induced reactive oxygen species generation at 10 uM by CellROX/DAPI-blue staining-based fluorescence microscopic method; assay type: functional, cell-based
# Method in brief: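 PC12 cells were grown in RPMI with 10% horse serum and 5% FBS on collagen-coated plates. ROS was induced with H2O2 and cells exposed to compound. Staining used CellROX green plus DAPI, imaged by fluorescence microscopy at 40×.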
# [11] = tested on: PC-12; assay: Neuroprotective activity against H2O2-induced apoptosis in rat PC12 cells assessed as increase in cell viability at 1 to 30 uM after 4 hrs by PrestoBlue assay; assay type: functional, cell-based
# Method in brief: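 PC12 cells were exposed to 400 μM H2O2 with compounds at 1–30 μM. Viability was measured after 4 h with PrestoBlue.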
# [12] = biological target: T1, Glutamate [NMDA] receptor (Homo sapiens) (UniProt Q05586+Q12879+Q13224+O15399+O60391+Q14957+Q8TCU5); assay: Antagonist activity at NMDA receptor in human IMR90-c4 cells assessed as decrease in NMDA-mediated reduction in cell viability at 30 uM by PrestoBlue assay; assay type: cell-based
# Method in brief: (§5)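 IMR90-c4 iPSCs differentiated to neurons (NSC, NPC, then 21 days maturation on poly-D-lysine/laminin). Neurons challenged with 500 μM NMDA. Viability read with PrestoBlue. n = 1 with 4 technical replicates, mean ± SEM.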
# [13] = biological target: T1, Glutamate [NMDA] receptor (Homo sapiens); assay: Antagonist activity at NMDA receptor in human IMR90-c4 cells assessed as decrease in NMDA-mediated reduction in cell viability at 0.1 to 10 uM by PrestoBlue assay; assay type: cell-based; method in brief: as §5
# [14] = tested on: PC-12; assay: Neuroprotective activity against etoposide-induced apoptosis in rat PC12 cells assessed as increase in Bcl2/Bax ratio at 3 uM pretreated for 4 hrs followed by etoposide challenge measured after 24 hrs by Western blot method; assay type: functional; method in brief: as §2
# [15] = tested on: PC-12; assay: Induction of autophagy in rat PC12 cells at 10 uM after 48 hrs by MDC staining-based flow cytometric method relative to control; assay type: functional; method in brief: as §3
# [16] = tested on: PC-12; assay: Induction of autophagy in rat PC12 cells assessed as increase in beclin 1 expression at 3 uM after 24 hrs by Western blot method relative to control; assay type: functional
# Method in brief: (§6)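 PC12 lysates were taken after 24 h of compound treatment. 50 μg protein was run on 10% SDS gel and transferred to nitrocellulose. Blots were blocked in 5% BSA, probed overnight at 4 °C with beclin 1 (1:2000) and actin (1:5000), then HRP secondary. Chemiluminescence was quantified by densitometry.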
# [17] = tested on: SH-SY5Y; assay: Neuroprotective activity against etoposide-induced apoptosis in human SH-SY5Y cells assessed as cell viability at 3 uM pretreated for 4 hrs followed by etoposide challenge measured after 12 to 48 hrs by PrestoBlue assay relative to control; assay type: functional; conditions: read-out: Activity
# Method in brief: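 SH-SY5Y cells were plated at 50000/well and left overnight at 37 °C, 5% CO2. They were pretreated 4 h with compound, then given etoposide; methods give 5 μg/mL read at 48 h, while the legend states 5 μM for 12 h. PrestoBlue fluorescence (ex 560/em 590 nm).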
# [18] = biological target: T1, Glutamate [NMDA] receptor (Homo sapiens); assay: Antagonist activity at NMDA receptor in human IMR90-c4 cells assessed as decrease in NMDA-mediated reduction in cell viability at 0.1 to 30 uM by PrestoBlue assay; assay type: cell-based
# Method in brief: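 Neurons differentiated from IMR90-c4 iPSCs over roughly 21 days, then challenged with 500 μM NMDA. Viability was read with PrestoBlue. n = 1 with 4 technical replicates; % viability given as mean ± SEM.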
# [19] = tested on: PC-12; assay: Induction of autophagy in rat PC12 cells assessed as increase in beclin 1 expression at 10 uM after 24 hrs by Western blot method relative to control; assay type: functional; method in brief: as §6
# [20] = tested on: IMR90-c4; assay: Neuroprotective activity against etoposide-induced apoptosis in human IMR90-c4 cells assessed as increase in cell viability at 10 to 30 uM pretreated for 4 hrs followed by etoposide challenge measured after 36 hrs by PrestoBlue assay; assay type: functional, cell-based
# Method in brief: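 Neurons derived from IMR90-c4 iPSCs were seeded at 16000 cells/well on poly-D-lysine/laminin and matured at 37 °C, 5% CO2. Compound pretreatment lasted 4 h before 15 μg/mL etoposide. PrestoBlue fluorescence (ex 560/em 590 nm) was read after 36 h.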
# [21] = tested on: PC-12; assay: Neuroprotective activity against etoposide-induced apoptosis in rat PC12 cells assessed as cell viability at 0.1 uM pretreated for 4 hrs followed by etoposide challenge measured after 48 hrs by PrestoBlue assay relative to control; assay type: functional; conditions: read-out: Activity; method in brief: as §1
# [22] = tested on: IMR90-c4; assay: Neuroprotective activity against etoposide-induced apoptosis in human IMR90-c4 cells assessed as increase in cell viability at 0.1 to 3 uM pretreated for 4 hrs followed by etoposide challenge measured after 36 hrs by PrestoBlue assay; assay type: functional, cell-based; method in brief: as §4
# [23] = tested on: PC-12; assay: Neuroprotective activity against etoposide-induced apoptosis in rat PC12 cells assessed as increase in Bcl2/Bax ratio at 0.1 uM pretreated for 4 hrs followed by etoposide challenge measured after 24 hrs by Western blot method; assay type: functional; method in brief: as §2
# [24] = tested on: PC-12; assay: Neuroprotective activity against etoposide-induced apoptosis in rat PC12 cells assessed as increase in Bcl2/Bax ratio at 0.1 uM pretreated for 4 hrs followed by etoposide challenge measured after 48 hrs by Western blot method; assay type: functional, cell-based; method in brief: as §2
# [25] = tested on: PC-12; assay: Induction of autophagy in rat PC12 cells assessed as increase in beclin 1 expression after 24 hrs by Western blot method; assay type: functional, cell-based; method in brief: as §6
# [26] = tested on: IMR-90; assay: Neuroprotective activity against etoposide-induced apoptosis in human IMR90-c4 cells assessed as increase in cell viability at 0.1 uM pretreated for 4 hrs followed by etoposide challenge measured after 36 hrs by PrestoBlue assay relative to control; assay type: functional; method in brief: as §4
# [27] = tested on: PC-12; assay: Induction of autophagy in rat PC12 cells assessed as increase in beclin 1 expression at 0.1 uM after 24 hrs by Western blot method relative to control; assay type: functional; method in brief: as §6
smiles,measurement,setting,value
CCOC(=O)Nc1ccc(NCc2ccc(SC(F)(F)F)cc2)nc1N,viability at 0.3 µM,[1],93%
same,Activity,[2],Active
same,Activity,[3],inactive
same,fold change (FC),[4],8
same,Activity,[5],Dose-dependent effect
same,Activity,[6],71%
CCOC(=O)Nc1ccc(NCc2ccc(F)cc2)nc1N [FLUPIRTINE],viability at 3 µM,[7],79.5%
same,Activity,[8],Active
same,viability at 3 µM,[9],70%
same,Activity,[10],Active
same,Activity,[11],Active
same,inhibition,[12],Active
same,inhibition,[13],inactive
same,Activity,[14],68%
same,Activity,[3],inactive
same,fold change (FC),[15],8
same,fold change (FC),[4],2
same,Activity,[16],32%
same,viability at 3 µM,[17],69%
CCCCCCOC(=O)Nc1ccc(NCc2ccc(F)cc2)nc1N,viability at 3 µM,[7],78.5%
CCOC(=O)Nc1ccc(NCc2ccc(Cl)cc2)nc1N,viability at 3 µM,[7],64.3%
same,Activity,[11],inactive
same,inhibition,[18],inactive
same,Activity,[14],inactive
same,Activity,[3],inactive
same,fold change (FC),[15],>12
same,fold change (FC),[4],>5
same,Activity,[5],Dose-dependent effect
same,Activity,[16],-20%
same,Activity,[19],104%
CCOC(=O)Nc1ccc(NCc2ccc(F)cc2)cc1N [EZOGABINE],Activity,[20],Active
same,Activity,[10],Active
same,Activity,[11],Active
same,inhibition,[12],Active
same,inhibition,[13],inactive
same,Activity,[14],64%
same,Activity,[3],inactive
same,fold change (FC),[4],2
CCOC(=O)Nc1ccc(NCc2ccc(C(F)(F)F)nc2)nc1N,viability at 3 µM,[7],81.6%
same,viability at 0.1 µM,[21],74%
C=CCOC(=O)Nc1ccc(NCc2ccc(F)cc2)nc1N,viability at 3 µM,[7],84.9%
same,Activity,[10],inactive
same,Activity,[11],inactive
same,inhibition,[18],inactive
same,Activity,[14],150%
same,Activity,[3],inactive
same,fold change (FC),[4],2
Nc1nc(NCc2ccc(F)cc2)ccc1NC(=O)OCc1ccccc1,viability at 3 µM,[7],81.2%
same,Activity,[8],Active
same,Activity,[2],Active
same,Activity,[10],inactive
same,Activity,[11],inactive
same,inhibition,[18],inactive
same,Activity,[3],Active
same,fold change (FC),[4],3
same,Activity,[6],79%
Nc1nc(NCc2ccc(F)cc2)ccc1NC(=O)OCCCl,viability at 3 µM,[7],53.9%
CCOC(=O)Nc1ccc(NCc2ccc(C)cc2)nc1,viability at 3 µM,[7],64.3%
CCOC(=O)Nc1ccc(NCc2ccc(C(F)(F)F)cc2)nc1N,viability at 3 µM,[7],68.4%
same,viability at 0.1 µM,[21],84%
same,Activity,[22],Active
same,Activity,[11],inactive
same,inhibition,[18],inactive
same,Activity,[14],232%
same,Activity,[23],159%
same,Activity,[24],inactive
same,Activity,[3],inactive
same,Activity,[5],Dose-dependent effect
same,Activity,[25],Dose-dependent effect
same,Activity,[26],75 - 76%
same,Activity,[27],18%
CCOC(=O)Nc1ccc(NCc2ccccc2C(F)(F)F)nc1N,viability at 3 µM,[7],82.8%
CCOC(=O)Nc1ccc(NCc2ccc(C)cc2)nc1N,viability at 3 µM,[7],136%
CCOC(=O)Nc1ccc(OCc2ccc(C(F)(F)F)cc2)nc1N,viability at 3 µM,[9],65%
same,Activity,[3],inactive
same,Activity,[25],Dose-dependent effect
CCOC(=O)Nc1ccc(NCc2ccccc2)nc1,viability at 3 µM,[7],67.5%
CCOC(=O)Nc1cnc(NCc2ccc(F)cc2)cc1C,viability at 3 µM,[7],53.8%
CCOC(=O)Nc1ccc(NCCc2ccc(F)cc2)nc1N,viability at 3 µM,[7],59.3%
CCCOC(=O)Nc1ccc(NCc2ccc(F)cc2)nc1N,viability at 3 µM,[7],46.7%
CCOC(=O)Nc1ccc(NCc2ccc(OC(F)(F)F)cc2)nc1N,viability at 3 µM,[7],80.6%
same,viability at 0.1 µM,[21],77%
same,Activity,[8],Active
same,Activity,[3],inactive
same,Activity,[5],Dose-dependent effect
same,Activity,[25],Dose-dependent effect
